The source of these data is ChEMBL document CHEMBL1143612, “Combinatorial optimization of isatin-beta-thiosemicarbazones as anti-poxvirus agents” (J Med Chem, 2005).

For assay [1], the system named is HFF. As to the kind of experiment: Effective concentration required to inhibit cowpox virus plaque formation in human foreskin fibroblast (HFF) cells. Type of assay: functional, cell-based.
The subject of assay [2] is HFF. As to the kind of experiment: Ratio of Effective concentration to inhibit vaccinia virus plaque formation to that of half maximal cytotoxic concentration in human foreskin fibroblast (HFF) cells. Type of assay: functional.
Assay [3] relates to HFF. As to the kind of experiment: Half-maximal cytotoxic concentration in human foreskin fibroblast (HFF) cells. Type of assay: functional. The method, boiled down: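 Primary HFF cells seeded at 2.5 × 10^4/well in 96-well plates 24 h ahead. Exposed 7 d at 37 °C to drug in MEM/2% FBS, 1:5 serial dilutions, final 100 to 0.032 µg/mL.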
The test system of assay [4] is HFF. As to the kind of experiment: Ratio of Effective concentration to inhibit cowpox virus plaque formation to that of half maximal cytotoxic concentration in human foreskin fibroblast (HFF) cells. Type of assay: functional.
Assay [5] concerns HFF. The assay is described as follows: Effective concentration required to inhibit vaccinia virus plaque formation in human foreskin fibroblast (HFF) cells. The format is functional, cell-based.

Each structure is given as a SMILES string. pEC50: −log10 of the molar value. A value given as a limit tells only on which side of the number the result lay.

`NC(=S)/N=N/c1c(O)[nH]c2ccccc12`: the values for the pEC50 with HFF [1] and in the assay with HFF [5] were 4.22 and 4.85, respectively. Moreover, the SI with HFF [2] is recorded as over 32; in the assay with HFF [4], over 7.6. Also, the CC50 in the assay with HFF [3] is over 454 µM.
The matching figures for `Nc1ccn(C[C@@H](CO)OCP(=O)(O)O)c(=O)n1.O.O` [CIDOFOVIR]: 4.42, 4.57, over 12, over 8.3 and over 317 µM.
In the case of `CN1C(=O)/C(=N\NC(N)=S)c2ccccc21` [METHISAZONE], the pEC50 with HFF [1] is 4.85; with HFF [5], 5.48. The figures for the SI in the assay on HFF [2] and in the assay with HFF [4] were over 129 and over 31, respectively. In the assay on HFF [3], this molecule had a CC50 of over 427 µM.
